In brackets after ≈: the same amount, converted by molar mass. Several values for one entry are separate records, joined by “and”; a condition that tells them apart may be missing. Equal entries are not always repeated. Where two headings read alike, the source gives them in different places.
Tests used:
In vitro toxicity = assay type: cell-based, murine; settings: mouse, J774.16 macrophage cells
In short: (§1)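 J774.16 murine macrophages were kept in DMEM with 10% FBS and 1% pen-strep, and used until passage eight. At passage 7, 10^5 cells/well were allowed to adhere for 14 h. Test compound was then added at 0.1 to 100 µg/ml, with drug-free wells as controls. Incubation at 37°C, 5% CO2.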

J774 cells = assay: In vitro toxicity; assay type: cell-based, murine
In short: as §1

C. neoformans [1] = assay: Transmission electron microscopy, intracellular vesicles; assay type: cell-based; settings: 4 µg/ml, 6 h
[2] = tested on: GlcCer synthesis in C. neoformans; assay: In vivo labeling with [3H]palmitate, TLC of GlcCer; assay type: cell-based; settings: [3H]palmitate labeling
C. neoformans [3] = assay: NBD C6-ceramide staining; assay type: cell-based; settings: 4 µg/ml; microscopy and FACS
In short: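 C. neoformans cells, untreated or treated with 4 µg/ml test compound, were fixed in 4% paraformaldehyde in PBS and washed. They were stained with NBD C6-ceramide for 16 h at 4°C, then incubated with 1% BSA at 4°C for 1 h to strip excess dye.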

[4] = tested on: Bone marrow-derived macrophages; assay type: cell-based
C. albicans = assay: Yeast-to-hypha differentiation; assay type: cell-based; settings: 4 µg/ml
In short: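 C. albicans yeast and hyphal forms were counted after exposure to test compound and compared with drug-free controls. Twenty random fields, about 120 cells, were scored.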

C. neoformans [5] = assay: Mouse model of cryptococcosis, intranasal infection; assay type: in vivo, mouse (CBA/J); settings: 1.2 mg/kg/day i.p.
In short: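 Mice (10 per group) were infected by nasal inoculation of 20 µl containing 5 × 10^5 C. neoformans. Test compound was given i.p. at 1.2 mg/kg/day in 100 µl PBS with 0.4% DMSO, starting 2 h after inoculation. Survival followed up to 60 days. Organs of survivors were homogenized in 10 ml PBS, diluted serially 1:10, plated on YPD, and incubated at 30°C for 72 h for CFU.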

Candida glabrata = assay: In vitro susceptibility testing; assay type: cell-based; settings: FTL strains (10)
In short: (§2)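 Inoculum prepared per CLSI M27-A3. Plates incubated at 37°C with 5% CO2 for 24 to 96 h. MIC was the lowest concentration inhibiting 50% of growth versus the drug-free control. Minimum fungicidal concentration was also measured: serial dilutions from wells were plated on YPD agar, and MFC was the lowest concentration yielding three or fewer colonies (99% of inoculum killed).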

C. neoformans cells [6] = assay: In vitro passages, development of resistance; assay type: cell-based; settings: 15 days of in vitro passages (120 generations), 10^6 cells/ml; data not shown
Candida parapsilosis = assay: In vitro susceptibility testing; assay type: cell-based
In short: as §2

Aspergillus fumigatus = assay: In vitro susceptibility testing; assay type: cell-based
In short: as §2

[7] = tested on: intracellular C. neoformans; assay: Intracellular effect in J774.16 macrophages; assay type: cell-based; settings: 0.25, 1 or 4 µg/ml; dose dependent, 12 and 24 h
In short: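 J774.16 macrophages were co-incubated 1:1 with C. neoformans for 2 h, with complement and anti-capsular MAb 18B7 as opsonins. Wells were washed to remove extracellular yeast, then fresh DMEM with varying test compound concentrations was added, at 37°C, 5% CO2. Macrophages were lysed and plated for intracellular CFU.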

C. neoformans cells [8] = assay: In vitro killing assay; assay type: cell-based
In short: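 An overnight C. neoformans culture was washed in PBS and resuspended in HEPES-buffered YNB, pH 7.4. 2 × 10^4 cells were exposed to 1, 2 or 4 µg/ml test compound in 10 ml (0.4% DMSO final), at 37°C, 5% CO2, on a rotary shaker at 200 rpm. Aliquots taken at time points were diluted, plated on YPD, incubated 72 h at 30°C, and CFU counted.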

Histoplasma capsulatum = assay type: cell-based
C. neoformans [9] = assay: Mouse model of cryptococcosis, intravenous infection; assay type: in vivo, mouse (CBA/J); settings: 1.2 mg/kg/day i.p.; 8 mice per group; vehicle 7.0 ± 1.1
P. murina = assay: Murine pneumocystosis, corticosteroid-immunosuppressed; assay type: in vivo, mouse (C3H/HeN)
In short: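 Corticosteroid-immunosuppressed mice were infected with P. murina by cohousing with seed mice for 2 weeks. […] Treatment lasted 13 days. Lung homogenate slides were stained with Diff-Quik for trophic forms and cresyl echt violet for asci.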

Cryptococcus neoformans = assay: In vitro susceptibility testing; assay type: cell-based
Paecilomyces variotii = assay: In vitro susceptibility testing; assay type: cell-based; settings: QC FTL strains
In short: as §2

Pneumocystis murina = assay: In vitro testing against Pneumocystis, inhibition of ATP; assay type: cell-based; settings: read-out: IC50 (percentage inhibition of ATP)
[10] = tested on: GlcCer synthesis in J774.16 cells; assay: Labeling of mammalian cells with [3H]palmitate, TLC of GlcCer; assay type: cell-based, murine; settings: [3H]palmitate labeling, 6 h
In short: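 J774.16 macrophages (5 × 10^6 cells/ml) adhered for 14 h in six-well plates. They were exposed for 4 h to test compound at the concentrations used for the fungal labeling, then given 30 µCi/ml [3H]palmitic acid for a further 2 h.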

C. neoformans [11] = assay: Synergism assay; assay type: cell-based
Pneumocystis jirovecii = assay: In vitro testing against Pneumocystis, inhibition of ATP; assay type: cell-based; settings: read-out: IC50 (percentage inhibition of ATP)
[12] = tested on: various Cryptococcus species; assay: MIC; assay type: cell-based
In short: as §2

[13] = tested on: S. cerevisiae deletion mutants; assay type: cell-based, Saccharomyces cerevisiae
[14] = tested on: sphingolipids of C. neoformans; assay: Sphingolipid profiling by TLC and LC-MS; assay type: cell-based
[15] = TLC, confirmed by mass spectrometry

## Cc1ccccc1C(=O)NN=Cc1ccc(O)c(Br)c1 [BHBM, N′-(3-bromo-4-hydroxybenzylidene)-2-methylbenzohydrazide]
In vitro toxicity
  EC50 at 48 h: 50 µg/mL (≈ 150 µM)
J774 cells; J774 EC50 versus MIC
  EC50/MIC80 selectivity index: 50
J774 cells; macrophage cell line
  selectivity index (EC50/MIC ratio): > 50
C. neoformans [1]; P <0.05
  volume occupied by the intracellular vesicles: significant increase
C. neoformans [1]; untreated 0.33 ± 0.36
  numbers of vesicles per square micrometer of cell surface area: 0.84 ± 0.58
[2]
  synthesis of GlcCer: significantly inhibited
C. neoformans [3]
  NBD C6-ceramide staining: substantial accumulation
[4]
  mammalian GlcCer level: did not significantly affect
C. albicans
  yeast-to-hypha differentiation: significantly reduced
C. neoformans [5]
  brain tissue burden (CFU): eradication of fungal cells
  lung tissue burden (CFU): decrease of fungal load
C. neoformans [5]; up to 60 days, 10 mice per group
  mice surviving C. neoformans infection: 90%
Candida glabrata
  MIC range: 0.125−2 µg/ml
C. neoformans cells [6]
  development of resistance: did not develop resistance
Candida parapsilosis; MDPL strains (3)
  MIC range: >32 µg/mL
Candida parapsilosis; QC FTL strains
  MIC range: >16 µg/mL
Aspergillus fumigatus; FTL strains (3)
  MIC range: >16 µg/mL
Aspergillus fumigatus; MDPL strain (1)
  MIC range: 8 µg/mL (≈ 24 µM)
[7]
  intracellular replication of C. neoformans inside macrophages (CFU): significantly decreased
C. neoformans cells [8]
  incubation required to kill about 50% of the cells: at least 72 h
C. neoformans cells [8]; time-kill assay, 37°C, 5% CO2, pH 7.4
  type of killing: concentration-dependent killing
Histoplasma capsulatum
  MIC range: 0.125−1 µg/ml
C. neoformans [9]
  survival, days postinfection: 11.1 ± 3.7 days
P. murina; 13 days of treatment, versus vehicle-treated negative control
  number of asci or nuclei in lung homogenates: No significant differences
P. murina; BHBM 3.2 mg/kg/day i.p., 13 days, versus untreated
  survival: survived significantly longer
Cryptococcus neoformans
  MIC range: 0.5−2 µg/ml and 1−2 µg/ml
Cryptococcus neoformans; FTL strains (13)
  MIC range: 0.25−8 µg/ml
Paecilomyces variotii
  MIC range: >16 µg/mL
Pneumocystis murina; 24 h
  IC50: 1.02 µg/mL (≈ 3.06 µM)
Pneumocystis murina; 48 h
  IC50: < 0.01 µg/mL
Pneumocystis murina; 72 h
  IC50: < 0.01 µg/mL
Pneumocystis murina; 96 h
  IC50: 2.02 µg/mL (≈ 6.06 µM)
[10]
  synthesis of mammalian GlcCer or other sphingolipids: no significant changes
C. neoformans [11]; combined with caspofungin
  interaction category: additive (additive effect, FIC = 1)
C. neoformans [11]; combined with fluconazole
  interaction category: highly synergistic
C. neoformans [11]; combined with tunicamycin
  interaction category: synergistic (synergistic effect, FIC < 1)
Pneumocystis jirovecii; 24 h
  IC50: 0.912 µg/mL (≈ 2.74 µM)
Pneumocystis jirovecii; 48 h
  IC50: 0.159 µg/mL (≈ 0.477 µM)
Pneumocystis jirovecii; 72 h
  IC50: 0.074 µg/mL (≈ 0.222 µM)
Pneumocystis jirovecii; 96 h
  IC50: 0.072 µg/mL (≈ 0.216 µM)
[12]
  MIC: 0.25 to 8 µg/mL (≈ 0.75 to 24 µM)
[13]
  resistance of Δsla2 mutant: not resistant
[13]; BHBM in the range of 11 to 92 µg/ml, 24 h, 30°C
  growth of Δapl5, Δcos111, Δmkk1, Δste2 mutants compared with parent strain: increased resistance
[14]; LC-MS, D0 data not shown
  levels of C18 hydroxyceramide and its desaturated and methylated forms: decreased
[14]; [15]
  GlcCer levels: decrease
  dihydroceramide, sphingosine, and sphingosine-1-phosphate: increased

— article PMC4479701 (mBio, 2015)
